Experimental findings from ChEMBL document CHEMBL4052611, “Opportunistic Sampling of Roadkill as an Entry Point to Accessing Natural Products Assembled by Bacteria Associated with Non-anthropoidal Mammalian Microbiomes” (J Nat Prod, 2017) are described below.

Molecules are shown by their SMILES.

The subject of series [1] is Candida albicans. Put plainly: Antibiofilm activity against Candida albicans SC5314 after 48 hrs by XTT assay. Format: functional. The settings on record: SC5314, 48 h. The procedure, abridged: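 SC5314 grown overnight in BHI at 37 °C, then washed in PBS and resuspended in RPMI-1640 buffered to pH 7.0 with 0.17 M MOPS. Cells at 2.5×10^3 cells mL^-1 were incubated 48 h at 37 °C with compounds (2 mM DMSO stocks; DMSO ≤2% v/v final). Wells were washed twice with PBS and refilled with fresh medium. Biofilm was read by XTT (0.1 mg mL^-1, 1 h, 37 °C) at A492. Triplicate, three separate occasions.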

In series [2] the test system is Candida albicans. Put plainly: Induction of cell killing in Candida albicans SC5314 up to 100 uM after 48 hrs by XTT assay. The method in brief: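 Growth assay based on CLSI M27-A3, modified. SC5314 was precultured overnight in BHI at 37 °C, washed in PBS (pH 7.4) and resuspended at 2.5×10^3 cells mL^-1 in RPMI-1640/MOPS (pH 7.0). Compounds came from 2 mM DMSO stocks (DMSO ≤2% v/v final). After 48 h at 37 °C, viability was read by XTT (0.1 mg mL^-1, 1 h) at A492. MIC = lowest concentration giving ≥85% loss of metabolic activity. Triplicate, three occasions.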

Take `CCCCCCC[C@@H]1CC(=O)N[C@H](CC(C)C)C(=O)N[C@@H](CO)C(=O)N[C@@H]([C@@H](C)O)C(=O)N[C@H](Cc2ccccc2)C(=O)N[C@@H](C(C)C)C(=O)O1`: the IC50 (in general, the concentration that inhibits the measured activity by half) in the series with Candida albicans [1] came to 59.8 µM. Moreover, the Activity entry in the series with Candida albicans [2] is given as “Non-Toxic”.

In turn, `CCCCCCC[C@@H]1CC(=O)N[C@H](CC(C)C)C(=O)N[C@@H](CO)C(=O)N[C@@H]([C@@H](C)O)C(=O)N[C@H](Cc2ccc(O)cc2)C(=O)N[C@@H]([C@@H](C)CC)C(=O)O1` registered an IC50 with Candida albicans [1] of 29.2 µM. The Activity entry in the series with Candida albicans [2] is recorded as “Non-Toxic”.

Turning to `CCCCCCC[C@@H]1CC(=O)N[C@H](CC(C)C)C(=O)N[C@@H](CO)C(=O)N[C@@H]([C@@H](C)O)C(=O)N[C@H](Cc2ccccc2)C(=O)N[C@@H]([C@@H](C)CC)C(=O)O1`, in the series on Candida albicans [1], it took 7.7 µM to reach half-maximal inhibition (IC50). Moreover, the Activity result with Candida albicans [2] was “Non-Toxic”.

Take `CCCCC[C@@H]1CC(=O)N[C@H](CC(C)C)C(=O)N[C@@H](CO)C(=O)N[C@@H]([C@@H](C)O)C(=O)N[C@H](Cc2ccccc2)C(=O)N[C@@H]([C@@H](C)CC)C(=O)O1`: inhibition in the series on Candida albicans [1] was half-maximal at 13.4 µM (IC50). Further, in the series with Candida albicans [2], the Activity entry is given as “Non-Toxic”.
